# Bioassay records (PubChem)
# An excerpt weighted towards active compounds, which were near 2.9% of everything screened.
# Apaf-1 inh = blocks human Apaf-1 apoptosome activity | AID 489030 | actives 0.71% (n = 330,000) | reconstituted apoptosome caspase-3 activity, DEVD-Rh110 fluorescence | inhibition, % at 20 µM; active means inhibition of at least 40% at 20 µM;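 further: plate controls were DMSO wells for no effect and DEVD-CHO caspase inhibitor wells for full effect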
#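 Material: reconstituted apoptosome with Apaf-1, cytochrome c, caspase-9, procaspase-3, dATP / Buffer or medium: pH 7.5 Hepes buffer with CHAPS, BSA, DTT / Also added: cytochrome c with DEVD-Rh110 / Schedule: compound with Apaf-1, dATP, procaspase-3 30 min, then 50 min reaction, room temperature / Technique: rhodamine 110 fluorescence at Ex 480/Em 540 nm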
# SENP1 inh = SENP1 (human) catalytic domain inhibition | Q9P0U3 | recombinant SENP1 catalytic domain, CyPet-SUMO1-YPet FRET cleavage | inhibition, % at 10 µM | actives 0.21% (n = 360,000);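 active means inhibition at least 30% at 10 µM, raw YFP signal under a set limit, fluorescence ratio 0.5 to 1.5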;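 further: 0% = enzyme with DMSO and 100% = no enzyme wells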
#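 Assay system: hSENP1 catalytic domain, recombinant. Amount: SENP1 enzyme, 20 pM final. Schedule: 50 min reaction, RT, dark. Technique: FRET, CFP and YFP emission. Control set: no-enzyme wells low, DMSO-plus-enzyme wells high control.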
# SENP8 block-1 = inhibitors of human SENP8 protease; AID 602440; recombinant SENP8, Nedd8 substrate fluorescence; inhibition, % at 20 µM; actives 0.64% (n = 360,000); Q96LD8; in the data active means inhibition mostly above about 40%, no sharp cut-off; inactive means mostly below about 27%
# SENP8 block-2 = SENP8 protease inhibition | Q96LD8 | purified SENP8, Z-RLRGG-aminoluciferin cleavage, luminescence | inhibition, % at 10 µM | actives 1.2% (n = 330,000); in the data active means inhibition above about 50%
# SENP6 inh = blocks the human protease SENP6. Q9GZR1. Recombinant SENP6 catalytic domain, aminoluciferin luminescence. inhibition, % at 10 µM. actives 1.8% (n = 330,000);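 active means inhibition above about 50% at the single tested dose, limit read from the data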;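 further: plate controls were DMSO wells with enzyme for no effect and DMSO wells lacking enzyme for full effect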
# Target sequence (Q9GZR1 628-1112 limits assumed): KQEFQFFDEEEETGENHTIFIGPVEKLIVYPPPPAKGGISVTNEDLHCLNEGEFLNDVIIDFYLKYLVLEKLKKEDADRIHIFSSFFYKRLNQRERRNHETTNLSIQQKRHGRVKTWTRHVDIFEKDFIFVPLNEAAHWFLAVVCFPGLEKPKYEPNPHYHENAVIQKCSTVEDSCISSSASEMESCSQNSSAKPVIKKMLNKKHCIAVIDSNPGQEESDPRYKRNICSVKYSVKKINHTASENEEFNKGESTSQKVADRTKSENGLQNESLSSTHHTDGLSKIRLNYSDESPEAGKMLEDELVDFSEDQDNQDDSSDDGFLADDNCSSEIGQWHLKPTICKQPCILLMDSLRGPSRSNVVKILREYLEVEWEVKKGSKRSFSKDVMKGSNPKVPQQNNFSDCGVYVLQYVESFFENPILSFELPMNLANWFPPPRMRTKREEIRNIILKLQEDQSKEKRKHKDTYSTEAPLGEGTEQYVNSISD
# SENP7 block = inhibitors of human SENP7 protease. Q9BQF6. recombinant SENP7, Z-RLRGG-aminoluciferin luminescence, 40 min. inhibition, % at 5 µM. actives 1.5% (n = 330,000);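 active means inhibition above about 50% at the single test dose, limit read from the data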;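 further: plate controls were DMSO with enzyme for no effect and no enzyme buffer wells for full effect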
# SENP8 confirm = confirmation of human SENP8 protease inhibitors. inhibition, % at 12.5 µM. shares compounds with SENP7 block. Recombinant SENP8, Z-RLRGG-aminoluciferin luminescence, 60 min. actives 40% (n = 6,200);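 active means mean inhibition across replicates above about 50%, limit read from the data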
# SENP6 confirm = confirmation of human SENP6 protease inhibitors | recombinant SENP6, Z-RLRGG-aminoluciferin luminescence | inhibition, % at 12.5 µM | shares compounds with SENP7 block | actives 58% (n = 6,200)
# SENP7 conf = confirmation of human SENP7 protease inhibitors. shares compounds with SENP7 block. inhibition, % at 12.5 µM. actives 69% (n = 6,200). recombinant SENP7, Z-RLRGG-aminoluciferin luminescence, 40 min. AID 488917
# Casp3 select = caspase-3 inhibition (SENP selectivity assay). shares compounds with SENP7 block. purified caspase-3, Z-DEVD-aminoluciferin luminescence, 60 min. inhibition, % at 12.5 µM. actives 60% (n = 6,200);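 active means mean inhibition above about 50%, limit read from the data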;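 further: plate controls were enzyme with DMSO for no effect and wells without caspase-3 for full effect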
# Luc interf = luminescence interference (SENP counter-screen); Pre-incubated SENP8/Z-RLRGG-aminoluciferin, luciferase luminescence interference; actives 39% (n = 6,200); AID 488919; shares compounds with SENP7 block; inhibition, % at 12.5 µM;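 active means mean inhibition above about 50% when retested at one dose, limit read from the data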;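 further: plate controls were DMSO wells with completed reaction for no effect and substrate without enzyme for full effect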
# * marks the source's active call; other numbers are inactive results; · = not tested or not shown.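 How the source made its calls, unless noted: active means mean inhibition above about 50% in the one-dose retest (limit read from the data); inactive means the rest.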
SMILES,Apaf-1 inh,SENP1 inh,SENP8 block-1,SENP8 block-2,SENP6 inh,SENP7 block,SENP8 confirm,SENP6 confirm,SENP7 conf,Casp3 select,Luc interf
Nc1ccc2nc(SCC(=O)c3ccccc3)sc2c1,-5,16,-12,7,16,1,·,·,·,·,·
COc1ccc(CCC(=O)Nc2ccc(N3CCOCC3)c(S(=O)(=O)Nc3ccc(OC)cc3)c2)cc1,·,1,4,·,·,·,·,·,·,·,·
CC(C)C[C@H](NC(=O)N1c2ccccc2NC(=O)[C@@H]1C(C)C)C(=O)N[C@@H](Cc1ccccc1)C(=O)O,8,1,16,1,2,4,·,·,·,·,·
CCCN1C(=O)/C(=C/c2nc3ccccc3c(=O)[nH]2)c2cc(C)ccc21,4,-32,-23,-2,92*,4,5,4,9,5,1
COc1cc(OC)cc(C(=O)Nc2ccc(Nc3ccccc3)cc2)c1,0,-1,3,60*,80*,58*,65*,61*,85*,32,21
CCN1C[C@@H]2[C@@H]3C(=O)N(Cc4ccccc4)C(=O)[C@@H]3[C@](Cc3ccccc3)(C(=O)OC)N2C1=NC,8,1,9,·,·,14,·,·,·,·,·
O=C(COC(=O)CCC(=O)c1ccc(F)cc1)Nc1cccc(S(=O)(=O)N2CCCC2)c1,-13,5,16,-2,88*,-2,3,-4,-10,-3,-2
O=C(Nc1nc2c(F)cccc2s1)c1ccco1,-4,2,-43,74*,81*,76*,80*,77*,94*,84*,25
CC1=C(C(=O)N2CCOCC2)CC(CC(=O)NCc2ccco2)C(=O)N1Cc1ccc(C(C)(C)C)cc1 (centres undefined),·,1,10,·,·,·,·,·,·,·,·
Cn1nnnc1Sc1ncnc2scc(-c3cc4ccccc4o3)c12,7,-9,-51,6,1,-1,·,·,·,·,·
COc1oc(-c2ccccc2)nc1C(F)(F)F,-26,1,-2,2,7,71*,-18,-6,-9,5,-4
CC(=O)Nc1ccc(N=Cc2c(O)c(C(=O)Nc3ccccc3)cc3ccccc23)cc1,4,·,·,72*,45,30,21,16,20,14,11
Cc1ccccc1-c1cc(-c2ccccc2O)n[nH]1,13,0,16,71*,84*,83*,86*,85*,94*,42,62*
Cc1nc(C)c(-c2csc(Nc3ncccc3C)n2)s1,11,2,5,61*,67*,59*,52*,60*,86*,50,25
NC(=O)c1ccccc1NC(=O)/C=C/c1cccc(Cl)c1,4,2,18,3,31,15,·,·,·,·,·
CSc1ncccc1C(=O)Nc1ccc2c(c1)OCCO2,3,2,15,-14,-27,-14,·,·,·,·,·
Cc1ccc(NC(=O)CC2C(=O)NC3CCCCC3N2C(=O)c2ccc(F)cc2)cc1C (centres undefined),11,1,7,3,54*,11,11,8,10,5,6
O=C(O)c1ccccc1CSc1nc2ccccc2o1,-2,1,15,57*,85*,62*,77*,75*,91*,90*,81*
Cc1cc(C)n(-c2cc(-n3nc(C)cc3C)ncn2)n1,7,2,14,-7,-21,-2,·,·,·,·,·
C=CC1=CCN(S(=O)(=O)C(C)(C)C)[C@H]1CCO,·,-2,6,·,·,·,·,·,·,·,·
C=C(C)CNC(=S)Nc1cccc2cnccc12,-4,0,-11,-6,-5,-3,·,·,·,·,·
